Each structure is given as a SMILES string.

The target in test [1] is Serine/threonine-protein kinase DCLK2 (Homo sapiens) (UniProt Q8N568). Kind of test: Inhibition of recombinant human DCAMKL2 (376 to end residues) assessed as residual activity at 10 uM using KKLNRTLSFAEPG as substrate at 40 mins in presence of [gamma-33ATP] by scintillation counting based radiometry assay relative to control.
Test [2] concerns Fibroblast growth factor receptor 1 (Homo sapiens), P11362 [V561M]. Kind of test: Inhibition of recombinant human FGFR1 V561M mutant (456 to 765 residues) assessed as residual activity at 10 uM using KKKSPGEYVNIEF as substrate at 40 mins in presence of [gamma-33ATP] by scintillation counting based radiometry assay relative to control.
For test [3], the target named is Serine/threonine-protein kinase tousled-like 2 (Homo sapiens) (UniProt Q86UE8). Briefly: Inhibition of recombinant human TLK2 (387 to end residues) assessed as residual activity at 10 uM using casein as substrate incubated for 40 mins in presence of [gamma33P]ATP by scintillation counting based radiometry assay relative to control.
Serine/threonine-protein kinase tousled-like 2 (Homo sapiens), sequence (Q86UE8 whole entry, looked up): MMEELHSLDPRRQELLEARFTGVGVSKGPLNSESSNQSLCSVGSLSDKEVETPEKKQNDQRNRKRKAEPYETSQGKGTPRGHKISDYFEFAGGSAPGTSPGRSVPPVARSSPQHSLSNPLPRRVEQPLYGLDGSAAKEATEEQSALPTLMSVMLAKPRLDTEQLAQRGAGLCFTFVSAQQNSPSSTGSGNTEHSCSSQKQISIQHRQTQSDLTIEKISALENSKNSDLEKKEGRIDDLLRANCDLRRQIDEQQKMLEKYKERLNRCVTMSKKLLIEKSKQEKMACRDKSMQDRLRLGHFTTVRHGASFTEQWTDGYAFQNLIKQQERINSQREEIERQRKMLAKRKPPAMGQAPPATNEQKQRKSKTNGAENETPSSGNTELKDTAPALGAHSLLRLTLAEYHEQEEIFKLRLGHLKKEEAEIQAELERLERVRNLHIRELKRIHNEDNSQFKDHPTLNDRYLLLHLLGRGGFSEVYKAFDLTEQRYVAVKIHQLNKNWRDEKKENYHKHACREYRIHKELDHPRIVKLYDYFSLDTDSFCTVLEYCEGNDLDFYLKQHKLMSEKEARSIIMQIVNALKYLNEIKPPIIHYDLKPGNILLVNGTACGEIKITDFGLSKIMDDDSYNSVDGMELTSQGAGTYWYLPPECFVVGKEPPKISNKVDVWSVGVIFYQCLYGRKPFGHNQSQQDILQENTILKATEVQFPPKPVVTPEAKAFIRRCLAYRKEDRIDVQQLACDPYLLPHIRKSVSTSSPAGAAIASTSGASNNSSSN
Test [4] has as its target Serine/threonine-protein kinase 17A (Homo sapiens) (UniProt Q9UEE5). Kind of test: Inhibition of recombinant human DRAK1 assessed as residual activity at 10 uM using KKLNRTLSFAEPG as substrate at 40 mins in presence of [gamma-33ATP] by scintillation counting based radiometry assay relative to control.
In test [5] the target is Cyclin-dependent kinase 14/Cyclin-Y (Homo sapiens) (UniProt O94921+Q8ND76). Briefly: Inhibition of recombinant full length human CDK14/cyclinY assessed as residual activity at 10 uM in presence of [gamma-33ATP] by scintillation counting based radiometry assay relative to control. In kind it is protein-complex assay.
The target of test [6] is Mitogen-activated protein kinase kinase kinase 11 (Homo sapiens) (UniProt Q16584). Briefly: Inhibition of recombinant human MLK3 assessed as residual activity at 10 uM using by scintillation counting based radiometry assay relative to control.
The target in test [7] is Serine/threonine-protein kinase MRCK gamma (Homo sapiens) (UniProt Q6DT37). Briefly: Inhibition of recombinant human MRCKgamma assessed as residual activity at 10 uM using KKRNRTLTV as substrate incubated for 40 mins in presence of [gamma-33ATP by scintillation counting based radiometry assay relative to control.
In test [8] the target is [Pyruvate dehydrogenase (acetyl-transferring)] kinase isozyme 2, mitochondrial (Homo sapiens) (UniProt Q15119). Briefly: Inhibition of human PDHK2 assessed as residual activity at 10 uM by scintillation counting based radiometry assay relative to control.
Test [9] addresses Inhibitor of nuclear factor kappa-B kinase subunit epsilon (Homo sapiens) (UniProt Q14164). Kind of test: Inhibition of full length human IKKepsilon assessed as residual activity at 10 uM using peptide as substrate after 40 mins by [gamma-33ATP] radiometric assay relative to control.
Test [10] relates to Angiopoietin-1 receptor (Homo sapiens), Q02763 [Q939H,Q940H,Y897S]. Kind of test: Inhibition of recombinant human TIE2 Q939H/Q940H/Y897S mutant (771 to end residues) assessed as residual activity at 10 uM using EFPIYDFLPAKKK as substrate incubated for 40 mins in presence of [gamma33P]ATP by scintillation counting based radiometry assay relative to control.
For test [11], the target named is Activin receptor type-1B (Homo sapiens) (UniProt P36896). Kind of test: Inhibition of human ALK4 (150 to end residues) assessed as residual activity at 10 uM using casein as substrate incubated for 40 mins in presence of [gamma-33ATP] by scintillation counting based radiometry assay relative to control.
Activin receptor type-1B (Homo sapiens), sequence (P36896 whole entry): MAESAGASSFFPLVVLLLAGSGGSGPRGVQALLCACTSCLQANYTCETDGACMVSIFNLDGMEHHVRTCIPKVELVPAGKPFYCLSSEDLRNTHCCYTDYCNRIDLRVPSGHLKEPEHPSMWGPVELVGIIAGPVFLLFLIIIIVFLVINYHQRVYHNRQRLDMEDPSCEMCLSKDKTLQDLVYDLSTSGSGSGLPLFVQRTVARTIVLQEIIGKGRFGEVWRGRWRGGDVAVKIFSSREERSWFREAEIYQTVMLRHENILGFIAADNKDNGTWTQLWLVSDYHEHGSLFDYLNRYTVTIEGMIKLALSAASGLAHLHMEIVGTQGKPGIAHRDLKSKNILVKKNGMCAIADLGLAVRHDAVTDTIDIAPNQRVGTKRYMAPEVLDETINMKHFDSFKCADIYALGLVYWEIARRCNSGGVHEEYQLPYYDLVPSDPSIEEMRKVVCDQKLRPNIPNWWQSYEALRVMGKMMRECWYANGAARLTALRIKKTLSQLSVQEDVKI
Test [12] addresses Serine/threonine-protein kinase 4 (Homo sapiens) (UniProt Q13043). Kind of test: Inhibition of recombinant full-length human MST1 assessed as residual activity at 10 uM using KKSRGDYMTMQIG as substrate measured after 40 mins in presence of [gamma33P]ATP by scintillation counting based radiometry assay relative to control. The procedure, abridged:
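Outsourced kinase profiling of MST1 by a commercial service (Eurofins); activity reported as mean ± SEM of 2 replicates.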

In test [13] the target is Serine/threonine-protein kinase SIK3 (Homo sapiens) (UniProt Q9Y2K2). Briefly: Inhibition of recombinant human SIK3 (1 to 307 residues) assessed as residual activity at 10 uM using KKKVSRSGLYRSPSMPENLNRPR as substrate incubated for 40 mins in presence of [gamma33P]ATP by scintillation counting based radiometry assay relative to control.
Serine/threonine-protein kinase SIK3 (Homo sapiens), sequence (Q9Y2K2 whole entry, looked up, the tested form may be a part): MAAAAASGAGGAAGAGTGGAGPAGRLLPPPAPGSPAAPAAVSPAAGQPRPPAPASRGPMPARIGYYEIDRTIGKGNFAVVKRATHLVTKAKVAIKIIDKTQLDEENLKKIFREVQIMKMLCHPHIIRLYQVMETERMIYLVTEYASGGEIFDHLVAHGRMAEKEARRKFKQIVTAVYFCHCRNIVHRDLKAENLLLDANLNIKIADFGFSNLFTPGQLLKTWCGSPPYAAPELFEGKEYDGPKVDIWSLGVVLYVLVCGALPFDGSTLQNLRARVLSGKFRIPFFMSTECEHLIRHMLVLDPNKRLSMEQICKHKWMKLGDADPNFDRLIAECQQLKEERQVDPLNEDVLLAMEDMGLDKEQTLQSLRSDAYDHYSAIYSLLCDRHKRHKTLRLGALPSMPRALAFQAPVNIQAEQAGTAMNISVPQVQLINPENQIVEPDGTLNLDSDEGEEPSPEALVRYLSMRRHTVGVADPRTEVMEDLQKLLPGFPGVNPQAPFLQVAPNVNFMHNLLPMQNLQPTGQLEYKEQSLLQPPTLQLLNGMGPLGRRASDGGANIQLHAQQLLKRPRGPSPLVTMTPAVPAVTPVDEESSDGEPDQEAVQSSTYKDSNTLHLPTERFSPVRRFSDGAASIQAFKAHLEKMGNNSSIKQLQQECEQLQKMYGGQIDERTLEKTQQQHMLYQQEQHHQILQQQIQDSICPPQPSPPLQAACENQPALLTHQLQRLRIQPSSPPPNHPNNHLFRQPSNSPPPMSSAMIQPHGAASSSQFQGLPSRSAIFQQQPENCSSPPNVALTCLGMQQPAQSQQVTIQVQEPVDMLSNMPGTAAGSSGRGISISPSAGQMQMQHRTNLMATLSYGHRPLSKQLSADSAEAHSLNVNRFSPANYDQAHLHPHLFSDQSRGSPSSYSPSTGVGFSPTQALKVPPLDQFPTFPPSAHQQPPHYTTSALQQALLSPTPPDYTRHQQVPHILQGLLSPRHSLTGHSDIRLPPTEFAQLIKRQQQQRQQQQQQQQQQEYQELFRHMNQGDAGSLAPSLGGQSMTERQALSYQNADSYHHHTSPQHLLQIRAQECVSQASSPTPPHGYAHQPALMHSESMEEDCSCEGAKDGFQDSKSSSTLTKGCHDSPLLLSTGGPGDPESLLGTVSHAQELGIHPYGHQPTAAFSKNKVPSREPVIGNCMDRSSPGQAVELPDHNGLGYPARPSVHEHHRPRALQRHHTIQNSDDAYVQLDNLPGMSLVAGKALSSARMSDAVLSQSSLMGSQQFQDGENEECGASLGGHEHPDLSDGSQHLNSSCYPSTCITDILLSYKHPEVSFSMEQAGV
Test [14] concerns the target Protein kinase C alpha type (Homo sapiens) (UniProt P17252). Briefly: Inhibition of recombinant human full length PKCalpha assessed as residual activity at 10 uM using histone H1 as substrate incubated for 40 mins in presence of [gamma33P]ATP by scintillation counting based radiometry assay relative to control.
The target of test [15] is Dual specificity mitogen-activated protein kinase kinase 2 (Homo sapiens) (UniProt P36507). Briefly: Inhibition of recombinant human MEK2 assessed as residual activity at 10 uM using MBP as substrate incubated for 40 mins in presence of [gamma-33ATP by scintillation counting based radiometry assay relative to control.
Dual specificity mitogen-activated protein kinase kinase 2 (Homo sapiens), sequence (P36507 whole entry): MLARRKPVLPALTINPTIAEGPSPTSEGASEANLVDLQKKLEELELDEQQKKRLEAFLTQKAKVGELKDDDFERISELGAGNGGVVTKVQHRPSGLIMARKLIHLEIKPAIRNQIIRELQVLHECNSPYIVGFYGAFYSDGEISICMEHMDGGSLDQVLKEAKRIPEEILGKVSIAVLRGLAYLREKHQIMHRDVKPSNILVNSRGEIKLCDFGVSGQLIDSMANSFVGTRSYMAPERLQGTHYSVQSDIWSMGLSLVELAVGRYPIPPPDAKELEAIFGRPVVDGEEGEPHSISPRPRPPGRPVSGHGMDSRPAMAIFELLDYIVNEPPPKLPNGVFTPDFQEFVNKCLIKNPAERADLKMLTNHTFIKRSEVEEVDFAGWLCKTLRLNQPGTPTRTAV
Another test is filed under the species Homo sapiens. Kind of test: Inhibition of recombinant human A-Raf Y301D/ Y302D mutant (273 to end residues) assessed as residual activity at 10 uM using myelin basic protein as substrate incubated for 40 mins in presence of [gamma-33ATP] by scintillation counting based radiometry assay relative to control.
For test [16], the system named is Epidermal growth factor receptor (Homo sapiens), P00533 [L861Q]. Kind of test: Inhibition of recombinant human EGFR L861Q mutant (696 to end residues) assessed as residual activity at 10 uM using poly(Glu, Tyr) 4:1 as substrate at 40 mins in presence of [gamma-33ATP] by scintillation counting based radiometry assay relative to control.
Test [17] addresses Homeodomain-interacting protein kinase 2 (Homo sapiens) (UniProt Q9H2X6). Briefly: Inhibition of human HIPK2 (165 to 564 residues) assessed as residual activity at 10 uM using myelin basic protein as substrate after 40 mins by [gamma-33ATP] radiometric assay relative to control.
In test [18] the target is Non-receptor tyrosine-protein kinase TYK2 (Homo sapiens) (UniProt P29597). Kind of test: Inhibition of recombinant human TYK2 (875 to end residues) assessed as residual activity at 10 uM using GGMEDIYFEFMGGKKK as substrate incubated for 40 mins in presence of [gamma33P]ATP by scintillation counting based radiometry assay relative to control.
Non-receptor tyrosine-protein kinase TYK2 (Homo sapiens), sequence (P29597 whole entry, the tested form may be a part): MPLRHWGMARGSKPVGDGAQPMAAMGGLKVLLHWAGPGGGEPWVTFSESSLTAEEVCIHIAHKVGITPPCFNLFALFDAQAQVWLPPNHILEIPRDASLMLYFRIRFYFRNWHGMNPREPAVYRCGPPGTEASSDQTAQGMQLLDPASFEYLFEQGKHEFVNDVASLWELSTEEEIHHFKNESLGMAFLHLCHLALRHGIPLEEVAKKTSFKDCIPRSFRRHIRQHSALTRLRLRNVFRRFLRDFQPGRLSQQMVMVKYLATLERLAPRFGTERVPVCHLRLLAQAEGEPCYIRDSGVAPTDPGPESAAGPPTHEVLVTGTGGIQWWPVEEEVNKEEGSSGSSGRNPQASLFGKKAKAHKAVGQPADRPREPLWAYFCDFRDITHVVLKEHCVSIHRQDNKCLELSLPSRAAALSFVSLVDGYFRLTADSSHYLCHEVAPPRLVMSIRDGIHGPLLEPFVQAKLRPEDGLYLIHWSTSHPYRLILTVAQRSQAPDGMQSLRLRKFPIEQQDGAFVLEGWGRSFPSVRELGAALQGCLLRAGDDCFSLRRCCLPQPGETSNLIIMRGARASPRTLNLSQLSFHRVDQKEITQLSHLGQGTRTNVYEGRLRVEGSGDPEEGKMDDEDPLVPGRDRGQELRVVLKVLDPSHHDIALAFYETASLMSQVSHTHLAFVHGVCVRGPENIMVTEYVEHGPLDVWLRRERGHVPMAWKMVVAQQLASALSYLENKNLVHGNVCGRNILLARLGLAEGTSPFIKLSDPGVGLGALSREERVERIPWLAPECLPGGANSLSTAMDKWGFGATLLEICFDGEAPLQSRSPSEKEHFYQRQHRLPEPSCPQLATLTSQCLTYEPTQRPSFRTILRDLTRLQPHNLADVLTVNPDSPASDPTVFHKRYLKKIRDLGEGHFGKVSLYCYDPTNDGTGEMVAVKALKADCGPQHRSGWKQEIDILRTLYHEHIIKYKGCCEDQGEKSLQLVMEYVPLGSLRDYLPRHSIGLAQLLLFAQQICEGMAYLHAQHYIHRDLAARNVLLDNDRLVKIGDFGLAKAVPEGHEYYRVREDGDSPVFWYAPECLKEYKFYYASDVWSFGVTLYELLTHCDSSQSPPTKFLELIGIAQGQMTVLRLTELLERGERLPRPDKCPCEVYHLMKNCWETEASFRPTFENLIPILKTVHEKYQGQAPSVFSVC
Test [19] has as its target PAS domain-containing serine/threonine-protein kinase (Homo sapiens) (UniProt Q96RG2). Kind of test: Inhibition of recombinant human PASK (995 to end residues) assessed as residual activity at 10 uM using KKLNRTLSFAEPG as substrate measured after 40 mins in presence of [gamma33P]ATP by scintillation counting based radiometry assay relative to control.
Test [20] has as its target G protein-coupled receptor kinase 3 (Homo sapiens) (UniProt P35626). Briefly: Inhibition of recombinant full length human GRK3 assessed as residual activity at 10 uM using casein as substrate at 40 mins in presence of [gamma-33ATP] by scintillation counting based radiometry assay relative to control.

Serine/threonine-protein kinase DCLK2 (Homo sapiens), sequence (Q8N568 whole entry, the tested form may be a part): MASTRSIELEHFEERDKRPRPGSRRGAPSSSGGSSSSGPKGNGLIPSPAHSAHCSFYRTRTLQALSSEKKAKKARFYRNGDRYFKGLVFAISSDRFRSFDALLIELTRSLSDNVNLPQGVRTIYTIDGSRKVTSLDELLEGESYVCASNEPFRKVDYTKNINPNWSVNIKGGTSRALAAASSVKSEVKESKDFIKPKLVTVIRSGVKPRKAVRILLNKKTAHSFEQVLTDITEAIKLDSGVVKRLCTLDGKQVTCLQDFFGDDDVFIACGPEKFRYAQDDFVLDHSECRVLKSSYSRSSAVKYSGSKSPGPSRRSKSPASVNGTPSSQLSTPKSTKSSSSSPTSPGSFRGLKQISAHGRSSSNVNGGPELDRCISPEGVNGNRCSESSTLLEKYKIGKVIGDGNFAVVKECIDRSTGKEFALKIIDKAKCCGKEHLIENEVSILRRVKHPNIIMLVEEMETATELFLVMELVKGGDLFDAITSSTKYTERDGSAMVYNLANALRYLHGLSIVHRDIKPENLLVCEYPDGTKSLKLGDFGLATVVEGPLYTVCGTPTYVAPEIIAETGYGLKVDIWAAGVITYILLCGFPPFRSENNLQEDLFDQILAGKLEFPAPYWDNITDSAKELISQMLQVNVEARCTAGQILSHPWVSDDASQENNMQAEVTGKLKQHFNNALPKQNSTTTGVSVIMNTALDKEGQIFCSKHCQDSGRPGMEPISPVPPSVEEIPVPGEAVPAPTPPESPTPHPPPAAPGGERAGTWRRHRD

For `C[C@@H](c1ccccc1)n1nnc2cnc3ccc(-c4cnc5[nH]ccc5c4)cc3c21`, the Activity in test [1] turned out to be 61%; in test [2] it was 22%; in test [3], 106%; in test [4], 60%; in test [5] it was 92%; in [6], 73%. In addition, the Activity in test [7] came out at 67%; in [8] it was 86%; in test [9], 94%; in test [10], 81%; in test [11], 100%; in test [12], 73%. The Activity in test [13] amounted to 20%; in [14], 77%; in test [15], 92%; in the test filed under Homo sapiens it was 95%; in test [16], 70%; in [17], 93%. For the same compound, the Activity is 60% in test [18], 30% in test [19] and 110% in test [20].

The values above are taken from ChEMBL document CHEMBL4334471, “Discovery of 1,8-disubstituted-[1,2,3]triazolo[4,5-c]quinoline derivatives as a new class of Hippo signaling pathway inhibitors” (Bioorg Med Chem Lett, 2019).
